# High-throughput results from PubChem BioAssay.
# MEKK2 WT-MEK5: raises or lowers MEK5 binding to wildtype human MEKK2 PB1 domain; actives 1.1% (n = 290,000); binding response (% of control), % at 10 µM; bead flow cytometry, Alexa488-MEK5 binding to MEKK2 WT; actives lie on both sides; Q9Y2U5; in the data active = binding response below about 67% or above about 130%
# UCH37 inh: inhibitors of human deubiquitinating enzyme UCH37; purified proteasome/UCH37, Ub-AMC cleavage fluorescence; inhibition, % (test concentration not listed); actives 0.33% (n = 330,000);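 active = mean inhibition over replicate wells above about 20%, limit read from the data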;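 note: 0% = compound-free wells with enzyme and 100% = wells lacking proteasome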
# Target sequence (Q9Y5K5 whole entry, looked up): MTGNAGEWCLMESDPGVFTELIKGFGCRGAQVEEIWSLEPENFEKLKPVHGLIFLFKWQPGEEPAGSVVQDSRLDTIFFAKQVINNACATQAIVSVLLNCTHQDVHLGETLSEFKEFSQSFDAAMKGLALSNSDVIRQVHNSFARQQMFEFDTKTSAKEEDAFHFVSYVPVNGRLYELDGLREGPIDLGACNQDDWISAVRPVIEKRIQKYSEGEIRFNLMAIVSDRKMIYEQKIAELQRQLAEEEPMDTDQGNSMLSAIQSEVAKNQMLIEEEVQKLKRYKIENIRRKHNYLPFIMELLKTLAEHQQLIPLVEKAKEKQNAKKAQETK
#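 Material: Human UCH37 enzyme supplied as purified proteasome complex | Schedule: 30 min compound-proteasome preincubation then 25 min substrate reaction, room temperature | Detection: AMC fluorescence from Ub-AMC cleavage, excitation 355 nm, emission 460 nm | Benchmarks: Wells without proteasome as full block, compound-free enzyme plus substrate as uninhibited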
# MEKK3 PB1 HTS: MEKK3-MEK5 PB1 interaction, increase or decrease. AID 1529. actives 1.4% (n = 290,000). bead-based flow cytometry, Alexa488-MEK5 binding to MEKK3; actives lie on both sides; 0 = blocked by unlabeled MEK5, 100 = vehicle. binding response (% of control), % at 10 µM;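 active = binding response more than 3 SD above or below the average of its plate-row segment, actives on both sides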;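 note: Alexa488 bead fluorescence after subtracting the streptavidin-only scavenger bead signal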
# T cell modulator: T cell immune modulators affecting CD8 T cell-vesicle binding. 2C CD8+ T cell-vesicle binding, flow cytometry; hits give low values. response (vesicle binding), % at 7 µM. actives 0.068% (n = 330,000). AID 2052;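 active = response, share of CD8 T cells binding vesicles, and their 90th percentile fluorescence all below set limits, cut at about 80% in these data, passing the limit was not always enough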;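 note: values below 100% mean blocked vesicle binding to the CD8+ T cells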
#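 Test system: purified 2C TCR transgenic mouse naive CD8+ T cells. Probe or stimulus: QL9-peptide-loaded Drosophila micro-vesicles bearing Ld, ICAM-1 and B7-1. Incubation: binding step 1.5 h, 37 °C, antibody labelling 20 min, ice. Measured by: flow cytometry of vesicle-bound cells.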
# MEKK2 mut-MEK5: signal of MEK5 binding to mutant human MEKK2 PB1 domain; bead flow cytometry, Alexa488-MEK5 binding to MEKK2 mutant; percent response, % at 10 µM; actives 0.35% (n = 290,000); AID 1530; in the data active = percent response above about 24%, passing the limit was not always enough
# Rce1 inhib: yeast Ras-converting enzyme inhibition. Q03530. yeast membranes, quenched prenylated peptide cleavage fluorescence. calls only. actives 0.27% (n = 290,000). AID 2563;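 active = fall in fluorescence gain of 50% or more versus controls, with final raw signal at or below 3038400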;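 note: plate controls were neutral control wells for no effect and wells lacking membranes for full effect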
# Target sequence (Q03530 whole entry, looked up): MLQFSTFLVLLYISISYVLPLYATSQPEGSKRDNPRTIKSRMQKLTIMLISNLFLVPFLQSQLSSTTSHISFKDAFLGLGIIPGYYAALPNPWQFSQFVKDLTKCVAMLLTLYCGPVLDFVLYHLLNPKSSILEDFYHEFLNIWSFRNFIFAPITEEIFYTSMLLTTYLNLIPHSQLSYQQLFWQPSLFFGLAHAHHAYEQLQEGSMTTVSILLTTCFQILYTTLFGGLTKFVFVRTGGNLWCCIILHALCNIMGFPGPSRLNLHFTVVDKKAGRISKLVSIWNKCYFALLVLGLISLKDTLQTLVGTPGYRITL
# MEKK2wt confirm: raises or lowers MEK5 binding to wildtype human MEKK2, retest. shares compounds with MEKK3 PB1 HTS. bead flow cytometry, Alexa488-MEK5 binding to MEKK2 WT; actives lie on both sides. binding response (% of control), % at 10 µM. actives 2.4% (n = 5,900); in the data active = binding response below about 16% or above about 210%; inactive = in between
# MEKK2mut confirm: signal of MEK5 binding to mutant human MEKK2, retest; shares compounds with MEKK3 PB1 HTS; percent response, % at 10 µM; bead flow cytometry, Alexa488-MEK5 binding to MEKK2 mutant; actives 2% (n = 5,900); in the data active = percent response mostly above about 71%, no sharp cut-off; inactive = mostly below about 38%;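 note: higher means compound restores mutant binding toward wildtype level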
# MEKK3 confirm: confirmation of inhibitors of MEK5 binding to human MEKK3; shares compounds with MEKK3 PB1 HTS; bead flow cytometry, Alexa488-MEK5 binding to MEKK3; hits give low values; binding response (% of control), % at 10 µM; actives 1.8% (n = 5,900); AID 1894;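 active = binding response below 72% of control, or above a set upper limit, though filed actives all read lower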;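 note: 100% = DMSO only wells and 0% = binding blocked by excess unlabeled MEK5; lower values mean stronger disruption of MEK5 binding to MEKK3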
# * = called active by the depositor; i = inactive; . = not tested or not shown; [ ] = another dose, or the depositor's remark. This is a sample that favours compounds with a hit; in the whole collection about 2.5% have one here.
SMILES,MEKK2 WT-MEK5,UCH37 inh,MEKK3 PB1 HTS,T cell modulator,MEKK2 mut-MEK5,Rce1 inhib,MEKK2wt confirm,MEKK2mut confirm,MEKK3 confirm
CCOC(=O)Cc1csc(NC(=O)c2ccc(OC)c(OC)c2)n1,0.0*[inhibitor],1.2,1.0*[inhibitor],360.2,-42.0,i,96.0,1.0,99.0
CCOC(=O)C(=NNc1ccccc1)S(=O)(=O)c1ccccc1,.,7.4,.,.,.,.,.,.,.
CC(C)CNC(=O)COc1ccc(Sc2ccc(OCC(=O)NCC(C)C)cc2)cc1,102.0,-2.2,103.0,278.3,-1.0,i,.,.,.
COC(=O)c1ccc(S(=O)(=O)N2Cc3ccccc3C2)cc1,117.0,-1.1,135.0*,117.2,1.0,i,101.0,8.0,102.0
Cc1n[nH]c(=S)n1-c1cccc(Cl)c1,101.0,3.8,74.0*[inhibitor],0.0,-2.0,i,107.0,2.0,107.0
Cc1ccc(C=NNc2ccccn2)s1,.,2.2,.,.,.,.,.,.,.
Cc1ccc(NC(=O)/C(C#N)=C/c2ccc(C)s2)c(C)c1,39.0*[inhibitor],1.1,109.0,452.0,13.0,i,105.0,-2.0,101.0
Cc1ccc(Oc2cc([N+](=O)[O-])cc3c2C(=O)Nc2ccccc2O3)cc1,94.0,4.9,130.0*,165.2,-2.0,i,95.0,-4.0,100.0
Fc1cccc(Nc2ncnc3[nH]ncc23)c1,104.0,0.1,103.0,289.9,0.0,i,.,.,.
CCN1C(=O)C2(C(C#N)=C(N)Oc3n[nH]c(COC)c32)c2ccccc21 (stereo not given),98.0,-0.4,99.0,319.9,-1.0,i,.,.,.
Cc1ccc2c(c1)[nH]c1c(N3CCN(Cc4ccccc4)CC3)ncnc12,158.0*,-23.0,109.0,191.8,18.0,.,119.0,13.0,106.0
CCCCC(C(=O)NN=Cc1ccccn1)C(=O)NN=Cc1ccccn1 (stereo not given),.,4.3,.,.,.,.,.,.,.
Cc1cccc(-n2c(C)cc(C=Nn3cnnc3)c2C)c1,.,2.4,.,.,.,.,.,.,.
O=C(c1ccoc1)N1CCC2(CC1)Oc1ccc(Cl)cc1C(=O)C21CC(c2ccccc2)=NO1 (stereo not given),53.0,1.1,45.0*[inhibitor],235.4,2.0,i,99.0,-3.0,103.0
CC(C)NC(=O)Cc1ccc(Br)cc1,110.0,1.8,111.0,615.6,3.0,i,.,.,.
O=C(Nc1ccc(Cl)cc1)NC1CCCCC1,-1.0*[inhibitor],0.7,1.0*[inhibitor],388.5,-9.0,i,64.0,-9.0,95.0
COc1ccc2ccccc2c1-c1sc(Nc2ccccc2)n[n+]1-c1ccc(F)cc1,155.0*,4.4,110.0,324.8,43.0*,i,169.0,39.0,106.0
COc1ccc(C(=O)Nc2ccc(NC(=O)c3cccs3)c(OC)c2)cc1Cl,93.0,-190.8,101.0,691.5,-9.0,i,.,.,.
O=C1CCCC2=C1C(c1ccc(Cl)cc1)n1c(s/c(=C\c3ccc4ccncc4c3)c1=O)=N2 (stereo not given),81.0,.,141.0*,306.6,-1.0,i,93.0,-1.0,100.0
COc1cccc(CN2CCCCC2C(=O)O)c1 (stereo not given),60.0,3.6,40.0*[inhibitor],200.1,-26.0,i,98.0,3.0,98.0
CCOC(=O)c1cc(C#N)c(SCC(N)=O)[nH]c1=O,100.0,-53.7,99.0,248.1,-1.0,i,.,.,.
CC(C)c1ccc(C=NN2CCN(c3ccccn3)CC2)cc1,.,0.1,.,.,.,.,.,.,.
O=C(CON=Cc1ccc(OC(F)F)cc1)NCc1cccs1,.,3.5,.,.,.,.,.,.,.
COc1ccc(Br)cc1C=NNC(=O)c1cc(OC)c(OC)c(OC)c1,.,0.4,.,.,.,.,.,.,.
O=[N+]([O-])c1ccccc1NN=Cc1cc2ccccc2nc1Cl,.,4.9,.,.,.,.,.,.,.
SMILES,MEKK2 WT-MEK5,UCH37 inh,MEKK3 PB1 HTS,T cell modulator,MEKK2 mut-MEK5,Rce1 inhib,MEKK2wt confirm,MEKK2mut confirm,MEKK3 confirm
CCCC[n+]1c2ccccc2cc2ccccc21,96.0,.,94.0,35.3,-5.0,i,.,.,.
O=C(CNC(=O)c1cccnc1)NN=Cc1cccnc1,.,1.0,.,.,.,.,.,.,.
O=C1c2nccnc2C(=O)N1c1ccc(F)cc1,112.0,.,130.0*,576.7,0.0,i,105.0,6.0,100.0
O=C1NC(=Nc2ccccc2)/C(=C/c2ccco2)S1,100.0,6.1,132.0*,209.3,-1.0,.,99.0,-3.0,102.0
O=[N+]([O-])c1ccc(C[n+]2cccc3ccccc32)cc1,84.0,1.9,104.0,64.8,98.0*,i,94.0,-30.0,96.0
Cn1c(SCC(=O)NN=Cc2ccccn2)nnc1-c1ccccc1,.,3.9,.,.,.,.,.,.,.
O=C(c1cc(COc2c(F)cccc2F)on1)N1C[C@H]2CC[C@H]1C2,68.0,4.8,49.0*[inhibitor],285.6,-24.0,i,18.0,-26.0,39.0*
COc1cccc2sc3ccc(C#CC4(N)CCCCC4)cc3c(=O)c12,136.0*,-3.9,103.0,556.3,14.0,i,145.0,22.0,108.0
CCCC(C)NC(=O)COc1ccc(Sc2ccc(OCC(=O)NC(C)CCC)cc2)cc1 (stereo not given),104.0,-0.7,137.0*,244.8,0.0,i,100.0,-3.0,96.0
CCC(=NNC(=O)c1nnn(-c2nonc2N)c1-c1ccc2c(c1)OCO2)c1ccccc1,.,3.2,.,.,.,.,.,.,.
Cc1nc(C)c(C(=O)NCc2ccc(Cl)cc2)o1,81.0,5.5,76.0*[inhibitor],268.7,-6.0,i,99.0,-2.0,104.0
O=C(Cn1nc(C(F)F)cc1C(F)F)NN=Cc1ccc2c(c1)OCO2,.,-1.1,.,.,.,.,.,.,.
CC1=C[C@@H](C)[C@@H](c2ccc(C(F)(F)F)cc2)OC1=O,97.0,2.3,98.0,512.0,3.0,i,.,.,.
OCC1(Cc2ccc(Cl)cc2)CCN(Cc2ccccc2F)CC1,111.0,2.4,105.0,283.6,7.0,i,.,.,.
ON=Cc1ccc(-c2ccccc2OC(F)(F)F)o1,.,1.4,.,.,.,.,.,.,.
COc1cc2c3nnc(-c4ccc(F)cc4)c-3cn(Cc3ccccc3)c2cc1OC,178.0*,.,111.0,261.2,46.0*,i,187.0,47.0,102.0
CCOC(=O)/C(=N/Nc1ccccc1)Sc1nnnn1-c1ccc(C)cc1,105.0,.,129.0*,545.4,4.0,i,100.0,-2.0,97.0
